# Reference: ChEMBL document CHEMBL1138555, “N-acylated and N,N'-diacylated imidazolidine-2-thione derivatives and N,N'-diacylated tetrahydropyrimidine-2(1H)-thione analogues: synthesis and antiproliferative activity” (Eur J Med Chem, 2009)
# How the values were obtained:
# [1] = tested on: LOX IMVI; assay: Growth inhibition of human LOXIMVI cells after 48 hrs by sulforhodamine B assay; type: functional
# How it was run: (§1)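 NCI screen panel. Five 10-fold concentrations from 10^-4 to 10^-8 M. Exposure for the last 48 h of a 72 h incubation. Growth estimated by sulforhodamine B protein assay. GI50 is the concentration giving 50% growth inhibition. Where that level was not reached or was exceeded, the value is given as above or below the highest or lowest concentration tested.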
# [2] = tested on: BT-549; assay: Growth inhibition of human BT549 cells after 48 hrs by sulforhodamine B assay; type: functional; details: BT-549, 48 h; how it was run: as §1
# [3] = tested on: 786-0; assay: Growth inhibition of human 786-0 cells after 48 hrs by sulforhodamine B assay; type: functional; details: 786-0, 48 h; how it was run: as §1
# [4] = tested on: SK-MEL-28; assay: Growth inhibition of human SK-MEL-28 cells after 48 hrs by sulforhodamine B assay; type: functional; details: SK-MEL-28, 48 h; how it was run: as §1
# [5] = tested on: PC-3; assay: Growth inhibition of human PC3 cells after 48 hrs by sulforhodamine B assay; type: functional; details: PC-3, 48 h; how it was run: as §1
# [6] = tested on: NCI-H322M; assay: Growth inhibition of human NCI-H322M cells after 48 hrs by sulforhodamine B assay; type: functional; how it was run: as §1
# [7] = tested on: CCRF-CEM; assay: Growth inhibition of human CCRF-CEM cells after 48 hrs by sulforhodamine B assay; type: functional; how it was run: as §1
# [8] = tested on: SN12C; assay: Growth inhibition of human SN12C cells after 48 hrs by sulforhodamine B assay; type: functional
# How it was run: (§2)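 NCI in vitro panel screen. Compounds tested at five 10-fold dilutions, 10^-4 to 10^-8 M. Cells in 96-well plates were exposed for the last 48 h of a 72 h incubation. Viability/growth was read by sulforhodamine B protein assay. GI50 is the concentration giving 50% growth inhibition. Values beyond the tested range are reported as greater or less than the maximum or minimum concentration.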
# [9] = tested on: MOLT-4; assay: Growth inhibition of human MOLT4 cells after 48 hrs by sulforhodamine B assay; type: functional; details: MOLT-4, 48 h; how it was run: as §1
# [10] = tested on: MDA-N; assay: Growth inhibition of human MDA-N cells after 48 hrs by sulforhodamine B assay; type: functional
# How it was run: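 NCI screen panel. Five 10-fold concentrations from 10^-4 to 10^-8 M. Exposure for the last 48 h of a 72 h incubation. Growth estimated by sulforhodamine B protein assay. Where that level was not reached or was exceeded, the value is given as above or below the highest or lowest concentration tested.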
# [11] = tested on: OVCAR-5; assay: Growth inhibition of human OVCAR5 cells after 48 hrs by sulforhodamine B assay; type: functional; details: OVCAR-5, 48 h; how it was run: as §1
# [12] = tested on: Malme-3M; assay: Growth inhibition of human MALME-3M cells after 48 hrs by sulforhodamine B assay; type: functional; how it was run: as §1
# [13] = tested on: UACC-257; assay: Growth inhibition of human UACC257 cells after 48 hrs by sulforhodamine B assay; type: functional; details: UACC-257, 48 h; how it was run: as §2
# [14] = tested on: U-251; assay: Growth inhibition of human U251 cells after 48 hrs by sulforhodamine B assay; type: functional; details: U-251, 48 h; how it was run: as §2
# [15] = tested on: SK-OV-3; assay: Growth inhibition of human SKOV3 cells after 48 hrs by sulforhodamine B assay; type: functional; details: SK-OV-3, 48 h; how it was run: as §1
# [16] = tested on: HCC 2998; assay: Growth inhibition of human HCC2998 cells after 48 hrs by sulforhodamine B assay; type: functional; details: HCC 2998, 48 h; how it was run: as §1
# [17] = tested on: NCI-H226; assay: Growth inhibition of human NCI-H226 cells after 48 hrs by sulforhodamine B assay; type: functional; details: NCI-H226, 48 h; how it was run: as §1
# [18] = tested on: OVCAR-4; assay: Growth inhibition of human OVCAR4 cells after 48 hrs by sulforhodamine B assay; type: functional; details: OVCAR-4, 48 h; how it was run: as §1
# [19] = tested on: SF-295; assay: Growth inhibition of human SF295 cells after 48 hrs by sulforhodamine B assay; type: functional; details: SF-295, 48 h; how it was run: as §1
# [20] = tested on: UACC-62; assay: Growth inhibition of human UACC62 cells after 48 hrs by sulforhodamine B assay; type: functional; details: UACC-62, 48 h; how it was run: as §2
# [21] = tested on: SF-268; assay: Growth inhibition of human SF268 cells after 48 hrs by sulforhodamine B assay; type: functional; details: SF-268, 48 h; how it was run: as §1
# [22] = tested on: HCT-15; assay: Growth inhibition of human HCT15 cells after 48 hrs by sulforhodamine B assay; type: functional; details: HCT-15, 48 h; how it was run: as §1
# [23] = tested on: MDA-MB-435; assay: Growth inhibition of human MDA-MB-435 cells after 48 hrs by sulforhodamine B assay; type: functional; details: MDA-MB-435, 48 h; how it was run: as §1
# [24] = tested on: A549; assay: Growth inhibition of human A549 cells after 48 hrs by sulforhodamine B assay; type: functional; details: A549, 48 h; how it was run: as §1
# [25] = tested on: HCT-116; assay: Growth inhibition of human HCT116 cells after 48 hrs by sulforhodamine B assay; type: functional; details: HCT-116, 48 h; how it was run: as §1
# [26] = tested on: DU-145; assay: Growth inhibition of human DU145 cells after 48 hrs by sulforhodamine B assay; type: functional; details: DU-145, 48 h; how it was run: as §1
# [27] = tested on: HT-29; assay: Growth inhibition of human HT-29 cells after 48 hrs by sulforhodamine B assay; type: functional; details: HT-29, 48 h; how it was run: as §1
# [28] = tested on: A498; assay: Growth inhibition of human A498 cells after 48 hrs by sulforhodamine B assay; type: functional; details: A498, 48 h; how it was run: as §1
# [29] = tested on: HOP-62; assay: Growth inhibition of human HOP62 cells after 48 hrs by sulforhodamine B assay; type: functional; details: HOP-62, 48 h; how it was run: as §1
# [30] = tested on: COLO 205; assay: Growth inhibition of human COLO205 cells after 48 hrs by sulforhodamine B assay; type: functional; details: COLO 205, 48 h; how it was run: as §1
# [31] = tested on: IGROV-1; assay: Growth inhibition of human IGROV1 cells after 48 hrs by sulforhodamine B assay; type: functional; details: IGROV-1, 48 h; how it was run: as §1
# [32] = tested on: UO-31; assay: Growth inhibition of human UO31 cells after 48 hrs by sulforhodamine B assay; type: functional; details: UO-31, 48 h; how it was run: as §2
# [33] = tested on: ACHN; assay: Growth inhibition of human ACHN cells after 48 hrs by sulforhodamine B assay; type: functional; how it was run: as §1
# [34] = tested on: SNB-75; assay: Growth inhibition of human SNB75 cells after 48 hrs by sulforhodamine B assay; type: functional; details: SNB-75, 48 h; how it was run: as §2
# [35] = tested on: MDA-MB-231; assay: Growth inhibition of human MDA-MB-231 cells after 48 hrs by sulforhodamine B assay; type: functional; details: MDA-MB-231, 48 h; how it was run: as §1
# [36] = tested on: SNB-19; assay: Growth inhibition of human SNB19 cells after 48 hrs by sulforhodamine B assay; type: functional; details: SNB-19, 48 h; how it was run: as §2
# [37] = tested on: MT4; assay: Antiproliferative activity against human MT4 cells assessed as reduction of growth by MTT assay; type: functional, cell-based
# How it was run: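 MT-4 lymphoblastoid T cells (ATCC) in RPMI 1640 with 10% FCS, penicillin/streptomycin, checked for mycoplasma. 1 × 10⁴ mock-infected cells per well with serial dilutions from a 100 mM DMSO stock. Incubated 4 days at 37 °C, viable cells counted by MTT. IC50 versus untreated controls by linear regression. Mean of three separate experiments.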
# [38] = tested on: MCF7; assay: Growth inhibition of human MCF7 cells after 48 hrs by sulforhodamine B assay; type: functional; details: MCF7, 48 h; how it was run: as §1
# [39] = Growth inhibition of human Hs 578T cells after 48 hrs by sulforhodamine B assay; type: functional; how it was run: as §1
# [40] = tested on: HOP-92; assay: Growth inhibition of human HOP92 cells after 48 hrs by sulforhodamine B assay; type: functional; details: HOP-92, 48 h; how it was run: as §1
# [41] = tested on: RXF 393; assay: Growth inhibition of human RXF393 cells after 48 hrs by sulforhodamine B assay; type: functional; details: RXF 393, 48 h; how it was run: as §1
structure (smiles),measurement,setting,value
O=C(c1cccs1)N1CCN(C(=O)c2cccs2)C1=S,GI50,[1],2.9 µM
same,GI50,[2],10 µM
same,GI50,[3],2.4 µM
same,GI50,[4],3.8 µM
same,GI50,[5],6.1 µM
same,GI50,[6],15.5 µM
same,GI50,[7],2.1 µM
same,GI50,[8],2.6 µM
same,GI50,[9],3.2 µM
same,GI50,[10],2.6 µM
same,GI50,[11],17.1 µM
same,GI50,[12],10.3 µM
same,GI50,[13],7.5 µM
same,GI50,[14],7.9 µM
same,GI50,[15],15.9 µM
same,GI50,[16],8 µM
same,GI50,[17],15.9 µM
same,GI50,[18],18.8 µM
same,GI50,[19],16.7 µM
same,GI50,[20],12.3 µM
same,GI50,[21],8.2 µM
same,GI50,[22],5.3 µM
same,GI50,[23],2.8 µM
same,GI50,[24],4 µM
same,GI50,[25],11.4 µM
same,GI50,[26],3.3 µM
same,GI50,[27],11.9 µM
same,GI50,[28],15.1 µM
same,GI50,[29],6.7 µM
same,GI50,[30],7.7 µM
same,GI50,[31],9.6 µM
same,GI50,[32],2.3 µM
same,GI50,[33],15 µM
same,GI50,[34],1.4 µM
same,GI50,[35],9.4 µM
same,GI50,[36],14.4 µM
same,IC50,[37],11 µM
same,GI50,[38],3.2 µM
same,GI50,[39],16.6 µM
same,GI50,[40],7.2 µM
same,GI50,[41],2.9 µM
O=C(c1cc(Cl)cc(Cl)c1)N1CCN(C(=O)c2cc(Cl)cc(Cl)c2)C1=S,GI50,[1],3 µM
same,GI50,[2],22.4 µM
same,GI50,[3],2.9 µM
same,GI50,[4],12.2 µM
same,GI50,[5],16.9 µM
same,GI50,[6],16.8 µM
same,GI50,[7],3.3 µM
same,GI50,[8],9 µM
same,GI50,[9],3.4 µM
same,GI50,[10],13 µM
same,GI50,[11],22.9 µM
same,GI50,[12],9.8 µM
same,GI50,[13],15.5 µM
same,GI50,[14],12.9 µM
same,GI50,[15],15.3 µM
same,GI50,[16],16.7 µM
same,GI50,[17],23.7 µM
same,GI50,[18],18 µM
same,GI50,[19],19.5 µM
same,GI50,[20],15.6 µM
same,GI50,[21],14.1 µM
same,GI50,[22],13.5 µM
same,GI50,[23],9 µM
same,GI50,[24],18.4 µM
same,GI50,[25],16.9 µM
same,GI50,[26],10.5 µM
same,GI50,[27],22.2 µM
same,GI50,[28],15.5 µM
same,GI50,[29],14.3 µM
same,GI50,[30],18.3 µM
same,GI50,[31],15.3 µM
same,GI50,[32],2.3 µM
same,GI50,[33],17.4 µM
same,GI50,[34],14.1 µM
same,GI50,[35],16.2 µM
same,GI50,[36],19 µM
same,IC50,[37],13 µM
same,GI50,[38],3.1 µM
same,GI50,[39],21.4 µM
same,GI50,[40],3.2 µM
same,GI50,[41],12.7 µM
